≈ marks a conversion by molar mass, not a printed value.
How the values were obtained:
Mus musculus [1] = assay: Toxicity in female CDF1 mouse allografted with mouse P388 cells assessed as animal survival at 100 mg/kg, ip administered daily for 9 days as Klucel suspension starting 24 hrs after tumor inoculation; type: organism-based; design: dose 100 mg/kg, route intraperitoneal; conditions: in vivo
Summary of the method: (§1)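 P-388 leukemia ascitic fluid inoculated ip. Compound given ip as a suspension in Klucel (hydroxypropylcellulose), once daily for nine doses beginning 24 h post-inoculation. Acute toxicity assessed as toxicity-day survivors per group. Survival was followed up to 30 days, with 30-day survival counted as "cure". Follows NCI screening protocols.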

P388 [2] = assay: Antitumor activity against mouse P388 cells allografted in female CDF1 mouse assessed as disease cures by measuring 30-days host survival at 200 mg/kg, ip administered daily for 9 days as Klucel suspension starting 24 hrs after tumor inoculation relative to control; type: functional; conditions: route intraperitoneal
Summary of the method: (§2)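 P388 leukemia given as an ascitic fluid cell inoculum, ip, to mice of the strain and sex in each line. Nine daily ip doses were given in a Klucel (hydroxypropylcellulose) suspension, starting 24 h after inoculation. Read-out is median survival time as %T/C, with >125 taken as significant; a "cure" means 30-day survival.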

P388 [3] = assay: Antitumor activity against mouse P388 cells allografted in female CDF1 mouse assessed as disease cures by measuring 30-days host survival at 12.5 mg/kg, ip administered daily for 9 days as Klucel suspension starting 24 hrs after tumor inoculation relative to control; type: functional; conditions: route intraperitoneal; summary of the method: as §2
P388 [4] = assay: Antitumor activity against mouse P388 cells allografted in female CDF1 mouse assessed as change in body weight at 50 mg/kg, ip administered daily for 9 days as Klucel suspension starting 24 hrs after tumor inoculation; type: functional; conditions: route intraperitoneal
Summary of the method: (§3)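 Ascitic fluid carrying P388 cells was inoculated ip. Compound was given ip in nine daily doses, starting 24 h after inoculation, in Klucel (hydroxypropylcellulose) suspension or in saline with Tween-80. Body-weight difference (treated minus control) was recorded on day 5. Survival was scored as %T/C of median survival time, and 30-day survival counted as cure.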

L1210 [5] = assay: Antileukemic activity against mouse L1210 cells allografted in female BDF1 mouse assessed as host mean survival time at 100 mg/kg, ip administered daily for 9 days as Klucel suspension starting 24 hrs after tumor inoculation relative to control; type: functional; conditions: route intraperitoneal
Summary of the method: (§4)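 L1210 leukemia given as an ascitic fluid cell inoculum, ip, to mice of the strain and sex in each line. Test material was given ip for nine daily doses starting 24 h after inoculation, in a Klucel (hydroxypropylcellulose) suspension. Read-out is mean survival time as %T/C versus controls, with >125 taken as significant.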

L1210 [6] = assay: Antileukemic activity against mouse L1210 cells allografted in female BDF1 mouse assessed as host mean survival time at 200 mg/kg, ip administered daily for 9 days as Klucel suspension starting 24 hrs after tumor inoculation relative to control; type: functional; conditions: route intraperitoneal; summary of the method: as §4
P388 [7] = assay: Antitumor activity against mouse P388 cells allografted in female CDF1 mouse assessed as change in body weight at 200 mg/kg, ip administered daily for 9 days as Klucel suspension starting 24 hrs after tumor inoculation; type: functional; conditions: route intraperitoneal; summary of the method: as §3
Mus musculus [8] = assay: Toxicity in female CDF1 mouse allografted with mouse P388 cells assessed as animal survival at 50 mg/kg, ip administered daily for 9 days as Klucel suspension starting 24 hrs after tumor inoculation; type: organism-based; design: dose 50 mg/kg, route intraperitoneal; conditions: in vivo; summary of the method: as §1
Mus musculus [9] = assay: Toxicity in female BDF1 mouse allografted with mouse L1210 cells assessed as animal survival at 50 mg/kg, ip administered daily for 9 days as Klucel suspension starting 24 hrs after tumor inoculation measured on fifth day; type: organism-based; design: dose 50 mg/kg, route intraperitoneal; conditions: in vivo
Summary of the method: (§5)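 L1210 leukemia passaged as ascitic fluid and inoculated ip. Test agent given ip as a Klucel (hydroxypropylcellulose) suspension, nine daily doses starting 24 h after tumor inoculation. Acute toxicity read as toxicity-day survivors per group (out of 6), recorded on day 5. Animal weight difference T − C was also recorded. Follows NCI screening protocols.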

P388 [10] = assay: Antitumor activity against mouse P388 cells allografted in female CDF1 mouse assessed as change in body weight at 25 mg/kg, ip administered daily for 9 days as Klucel suspension starting 24 hrs after tumor inoculation; type: functional; conditions: route intraperitoneal; summary of the method: as §3
P388 [11] = assay: Antitumor activity against mouse P388 cells allografted in female CDF1 mouse assessed as change in body weight at 12.5 mg/kg, ip administered daily for 9 days as Klucel suspension starting 24 hrs after tumor inoculation; type: functional; conditions: route intraperitoneal; summary of the method: as §3
Mus musculus [12] = assay: Toxicity in female CDF1 mouse allografted with mouse P388 cells assessed as animal survival at 25 mg/kg, ip administered daily for 9 days as Klucel suspension starting 24 hrs after tumor inoculation; type: organism-based; design: dose 25 mg/kg, route intraperitoneal; conditions: in vivo; summary of the method: as §1
Mus musculus [13] = assay: Toxicity in female CDF1 mouse allografted with mouse P388 cells assessed as animal survival at 12.5 mg/kg, ip administered daily for 9 days as Klucel suspension starting 24 hrs after tumor inoculation; type: organism-based; design: dose 12.5 mg/kg, route intraperitoneal; conditions: in vivo; summary of the method: as §1
P388 [14] = assay: Antitumor activity against mouse P388 cells allografted in female CDF1 mouse assessed as disease cures by measuring 30-days host survival at 50 mg/kg, ip administered daily for 9 days as Klucel suspension starting 24 hrs after tumor inoculation relative to control; type: functional; conditions: route intraperitoneal; summary of the method: as §2
[15] = Cytotoxicity against human 9KB cells treated as ethanol solution; type: functional; conditions: read-out: ED50 (the source's name)
Summary of the method: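 Compound applied as an ethanol solution; activity read out as ED50 under the general screening protocol.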

P388 [16] = assay: Antitumor activity against mouse P388 cells allografted in female CDF1 mouse assessed as change in body weight at 100 mg/kg, ip administered daily for 9 days as Klucel suspension starting 24 hrs after tumor inoculation; type: functional; conditions: route intraperitoneal; summary of the method: as §3
L1210 [17] = assay: Antileukemic activity against mouse L1210 cells allografted in female BDF1 mouse assessed as host mean survival time at 50 mg/kg, ip administered daily for 9 days as Klucel suspension starting 24 hrs after tumor inoculation relative to control; type: functional; conditions: route intraperitoneal; summary of the method: as §4
L1210 [18] = assay: Antileukemic activity against mouse L1210 cells allografted in female BDF1 mouse assessed as change in body weight at 200 mg/kg, ip administered daily for 9 days as Klucel suspension starting 24 hrs after tumor inoculation; type: functional; conditions: route intraperitoneal
Summary of the method: (§6)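 Ascitic fluid carrying L1210 cells was inoculated ip. Compound was given ip as a Klucel (hydroxypropylcellulose) suspension in nine daily doses, starting 24 h after inoculation. Body-weight difference (treated minus control) was recorded on day 5. Survival was scored as %T/C of mean survival time.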

P388 [19] = assay: Antitumor activity against mouse P388 cells allografted in female CDF1 mouse assessed as disease cures by measuring 30-days host survival at 25 mg/kg, ip administered daily for 9 days as Klucel suspension starting 24 hrs after tumor inoculation relative to control; type: functional; conditions: route intraperitoneal; summary of the method: as §2
L1210 [20] = assay: Antileukemic activity against mouse L1210 cells allografted in female BDF1 mouse assessed as change in body weight at 50 mg/kg, ip administered daily for 9 days as Klucel suspension starting 24 hrs after tumor inoculation; type: functional; conditions: route intraperitoneal; summary of the method: as §6
Mus musculus [21] = assay: Toxicity in female BDF1 mouse allografted with mouse L1210 cells assessed as animal survival at 200 mg/kg, ip administered daily for 9 days as Klucel suspension starting 24 hrs after tumor inoculation measured on fifth day; type: organism-based; design: dose 200 mg/kg, route intraperitoneal; conditions: in vivo; summary of the method: as §5
P388 [22] = assay: Antitumor activity against mouse P388 cells allografted in female CDF1 mouse assessed as disease cures by measuring 30-days host survival at 100 mg/kg, ip administered daily for 9 days as Klucel suspension starting 24 hrs after tumor inoculation relative to control; type: functional; conditions: route intraperitoneal; summary of the method: as §2
L1210 [23] = assay: Antileukemic activity against mouse L1210 cells allografted in female BDF1 mouse assessed as change in body weight at 100 mg/kg, ip administered daily for 9 days as Klucel suspension starting 24 hrs after tumor inoculation; type: functional; conditions: route intraperitoneal; summary of the method: as §6

## CNC(=O)OCc1c(COC(=O)NC)c(-c2ccc(OC)cc2)n2c1CCC2
Mus musculus [1]
  Activity: Non-toxic
P388 [2]
  T/C: 55%
P388 [3]
  T/C: 132%
P388 [4]
  Activity: -4 g
L1210 [5]
  T/C: 117%
L1210 [6]
  T/C: 98%
P388 [7]
  Activity: -3.6 g
Mus musculus [8]
  Activity: Non-toxic
Mus musculus [9]
  Activity: Non-toxic
P388 [10]
  Activity: -3.3 g
P388 [11]
  Activity: -3.2 g
Mus musculus [12]
  Activity: Non-toxic
Mus musculus [13]
  Activity: Non-toxic
P388 [14]
  T/C: 131%
[15]
  EC50: 21 µg/mL (≈ 54.2 µM)
P388 [16]
  Activity: -3.7 g
L1210 [17]
  T/C: 109%
L1210 [18]
  Activity: -5 g
P388 [19]
  T/C: 132%
L1210 [20]
  Activity: -2.3 g
Mus musculus [21]
  Activity: Non-toxic
P388 [22]
  T/C: 129%
L1210 [23]
  Activity: -4.8 g
